# Data: ChEMBL document CHEMBL1153310, “New prostaglandin derivative for glaucoma treatment” (Bioorg Med Chem Lett, 2009)
# Key:
# [1] = system: Oryctolagus cuniculus; test: Increase in glutathione levels in aqueous humor of normotensive pigmented rabbit at 0.005%, topical administration; assay type: functional, Aqueous humor of eyeball
# Outline: (§1)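 Normotensive rabbits given a single topical instillation at one of three dose levels. Aqueous humour centrifuged at 100.000g, 4 °C for 30 min. Supernatant diluted in phosphate-EDTA buffer and reacted with o-phthaldialdehyde (1 mg/ml) for 15 min at room temperature. Fluorescence read at ex 350/em 420 nm, calibrated with a GSH standard curve.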
# [2] = system: Oryctolagus cuniculus; test: Effect on intraocular pressure in carbomer-induced glaucoma in pigmented rabbit assessed as AUC at 0.005%, topical administration continuously for 5 days; assay type: functional, organism-based; conditions: Eye
# Outline: (§2)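 Glaucoma induced by carbomer injection into the anterior chamber; IOP checked every 30 min over the first 3 h, then at least three times daily until stabilized at high levels. Drug instilled topically, once (single-dose) or daily for 5 days (repeated). IOP measured by Tono-Pen tonometer; single-dose readings at 30, 60, 120 and 240 min; AUC in mm Hg h.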
# [3] = system: Oryctolagus cuniculus; test: Increase in glutathione levels in aqueous humor of carbomer-induced glaucomatous pigmented rabbit at 0.005%, topical administration continuously for 5 days by fluorimetry; assay type: functional, Aqueous humor of eyeball
# Outline: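 Carbomer-glaucomatous rabbits given daily topical 0.005% instillation for 5 days. Aqueous humour centrifuged at 100.000g, 4 °C for 30 min. Supernatant diluted in phosphate-EDTA buffer and reacted with o-phthaldialdehyde (1 mg/ml) for 15 min at room temperature. Fluorescence read at ex 350/em 420 nm against a GSH standard curve, in pmol/ml.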
# [4] = system: Oryctolagus cuniculus; test: Effect on intraocular pressure in carbomer-induced glaucoma in New Zealand albino rabbit assessed as AUC at 0.005%, topical administration measured after 4 hrs; assay type: functional, organism-based; parameters: time < 4 hr; conditions: Eye; outline: as §2
# [5] = system: Oryctolagus cuniculus; test: Effect on intraocular pressure in carbomer-induced glaucoma in pigmented rabbit assessed as AUC at 0.005%, single topical administration measured over 4 hrs by tonometry; conditions: Eye
# [6] = system: Oryctolagus cuniculus; test: Increase in cGMP levels in aqueous humor of carbomer-induced glaucomatous pigmented rabbit at 0.005%, topical administration continuously for 5 days by radioimmunoassay; assay type: functional, Aqueous humor of eyeball
# Outline: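 Aqueous humour taken after 5 days of daily topical instillation at 0.005%. Samples treated with 10% trichloroacetic acid and centrifuged. TCA extracted with 0.5 M tri-n-octylamine in 1,1,2-trichloro-1,2,2-trifluoroethane. cGMP quantified by radioimmunoassay using labelled cGMP.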
# [7] = system: Oryctolagus cuniculus; test: Reduction in intraocular pressure in carbomer-induced glaucoma in pigmented rabbit at 0.005%, topical administration continuously for 2 days; assay type: functional, Eye; outline: as §2
# [8] = system: Oryctolagus cuniculus; test: Reduction in intraocular pressure in carbomer-induced glaucoma in pigmented rabbit at 0.005%, topical administration measured after 240 mins; assay type: functional, Eye; outline: as §2
# [9] = system: Oryctolagus cuniculus; test: Reduction in intraocular pressure in carbomer-induced glaucoma in pigmented rabbit at 0.005%, topical administration continuously for 5 days; assay type: functional, Eye; outline: as §2
# [10] = system: Oryctolagus cuniculus; test: Reduction in intraocular pressure in carbomer-induced glaucoma in pigmented rabbit at 0.005%, topical administration continuously for 3 days; assay type: functional, Eye; outline: as §2
# [11] = system: Oryctolagus cuniculus; test: Reduction in intraocular pressure in carbomer-induced glaucoma in pigmented rabbit at 0.005%, topical administration continuously for 4 days; assay type: functional, Eye; outline: as §2
# [12] = system: Oryctolagus cuniculus; test: Reduction in intraocular pressure in carbomer-induced glaucoma in albino rabbit at 0.005%, topical administration measured after 120 mins; assay type: functional, Eye; outline: as §2
# [13] = system: Oryctolagus cuniculus; test: Reduction in intraocular pressure in carbomer-induced glaucoma in pigmented rabbit at 0.005%, topical administration measured after 120 mins; assay type: functional, Eye; outline: as §2
# [14] = system: Oryctolagus cuniculus; test: Reduction in intraocular pressure in carbomer-induced glaucoma in pigmented rabbit at 0.005%, topical administration measured after 30 mins; assay type: functional, Eye; outline: as §2
# [15] = system: Oryctolagus cuniculus; test: Reduction in intraocular pressure in carbomer-induced glaucoma in albino rabbit at 0.005%, topical administration measured after 240 mins; assay type: functional, Eye; outline: as §2
# [16] = system: Oryctolagus cuniculus; test: Reduction in intraocular pressure in carbomer-induced glaucoma in pigmented rabbit at 0.005%, topical administration measured after 60 mins; assay type: functional, Eye; outline: as §2
# [17] = system: Oryctolagus cuniculus; test: Reduction in intraocular pressure in carbomer-induced glaucoma in pigmented rabbit at 0.005%, topical administration for 1 day; assay type: functional, Eye; outline: as §2
# [18] = system: Oryctolagus cuniculus; test: Reduction in intraocular pressure in carbomer-induced glaucoma in albino rabbit at 0.005%, topical administration continuously measured after […]; assay type: functional, Eye; outline: as §2
# [19] = system: Oryctolagus cuniculus; test: Reduction in intraocular pressure in carbomer-induced glaucoma in albino rabbit at 0.005%, topical administration measured after 60 mins; assay type: functional, Eye; outline: as §2
# [20] = system: Oryctolagus cuniculus; test: Reduction in intraocular pressure in carbomer-induced glaucoma in albino rabbit at 0.005%, topical administration measured after 30 mins; assay type: functional, Eye; outline: as §2
# [21] = system: Oryctolagus cuniculus; test: Increase in glutathione levels in aqueous humor of normotensive pigmented rabbit at 0.008%, topical administration; assay type: functional, Aqueous humor of eyeball; outline: as §1
# [22] = species on record: Oryctolagus cuniculus; test: Toxicity in New Zealand albino rabbit assessed as tolerability at 0.008% by Draize test; assay type: organism-based; conditions: in vivo
# Outline: (§3)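 Ocular tolerability scored by Draize test in New Zealand albino rabbits at three concentrations, compared with placebo.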
# [23] = system: Oryctolagus cuniculus; test: Increase in glutathione levels in aqueous humor of normotensive pigmented rabbit at 0.01%, topical administration; assay type: functional, Aqueous humor of eyeball; outline: as §1
# [24] = system: Oryctolagus cuniculus; test: Reduction in intraocular pressure in carbomer-induced glaucoma in pigmented rabbit at 0.005%, single topical administration measured over 4 hrs relative to latanoprost; parameters: scale not given: the % may be the effect or the level left
# [25] = species on record: Oryctolagus cuniculus; test: Toxicity in New Zealand albino rabbit assessed as tolerability at 0.01% by Draize test; assay type: organism-based; conditions: in vivo; outline: as §3
# [26] = system: Oryctolagus cuniculus; test: Reduction in intraocular pressure in carbomer-induced glaucoma in pigmented rabbit at 0.005%, topical administration continuously for 5 days relative to latanoprost; assay type: functional, Eye; parameters: scale not given: the % may be the effect or the level left; outline: as §2
# [27] = species on record: Oryctolagus cuniculus; test: Toxicity in New Zealand albino rabbit assessed as tolerability at 0.005% by Draize test; assay type: organism-based; conditions: in vivo; outline: as §3
smiles,measurement,setting,value
CC(C)OC(=O)CCC/C=C\C[C@@H]1[C@@H](CC[C@@H](O)CCc2ccccc2)[C@H](O)C[C@@H]1O [LATANOPROST],Activity,[1],38.7 pmol/mL
same,AUC,[2],2660 mmHg.hr
same,Activity,[3],36.44 pmol/mL
same,AUC,[4],119 mmHg.hr
same,AUC,[5],109 mmHg.hr
same,Activity,[6],71.8 fmol/mL
Oc1ccc(-c2cc(=S)ss2)cc1,Activity,[7],26 mmHg
same,Activity,[8],23.5 mmHg
same,Activity,[9],22 mmHg
same,Activity,[1],58.3 pmol/mL
same,Activity,[10],23 mmHg
same,Activity,[11],22.2 mmHg
same,Activity,[12],26.2 mmHg
same,Activity,[13],26 mmHg
same,Activity,[14],30 mmHg
same,Activity,[3],60.4 pmol/mL
same,Activity,[15],25.2 mmHg
same,Activity,[16],29 mmHg
same,Activity,[17],26.7 mmHg
same,Activity,[18],25 mmHg
same,Activity,[6],122 fmol/mL
same,Activity,[19],28 mmHg
same,Activity,[20],29.5 mmHg
O=C(CCC/C=C\C[C@@H]1[C@@H](CC[C@@H](O)CCc2ccccc2)[C@H](O)C[C@@H]1O)Oc1ccc(-c2cc(=S)ss2)cc1,Activity,[21],69.83 pmol/mL
same,Activity,[22],Non-toxic
same,Activity,[1],60.04 pmol/mL
same,AUC,[2],2090 mmHg.hr
same,Activity,[23],82.89 pmol/mL
same,Activity,[3],65.27 pmol/mL
same,AUC,[4],106 mmHg.hr
same,AUC,[5],75.2 mmHg.hr
same,Activity,[24],30.8%
same,Activity,[25],Non-toxic
same,Activity,[6],118 fmol/mL
same,Activity,[26],27%
same,Activity,[27],Non-toxic
